Assay outcomes deposited in PubChem BioAssay by several laboratories.
Only some compounds are listed: those with a hit (about 5.3% of all), similar ones and a draw of the others.
CSC inhib: cancer stem cell inhibition | cancer stem cell-like cells viability, luminescence | inhibition, % at 7.5 µM | actives 1.1% (n = 300,000); in the data active means inhibition above about 75%; inconclusive means no clear call, values can overlap the other calls; tested in HMLE shEcad cells
Calb FLC: affects C. albicans growth with fluconazole; C. albicans CaCi-2 (fluconazole-resistant clinical isolate) + fluconazole, Alamar Blue growth, 48 h; growth inhibition, % (test concentration not listed); actives 0.57% (n = 300,000); AID 1979;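 active means growth inhibition above about 58% in most replicates, limit read from the data, passing the limit was not always enough; inconclusive means exactly half the replicates above a set limit; inactive means most replicates below a set limit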;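 further: all wells also contain fluconazole at 8 µg/ml as a sub-toxic cotreatment; 0% = median of DMSO wells and 100% = median of geldanamycin control wells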
NALP3 yeast inh: inhibitors of NALP3 inflammasome in yeast; inhibition, % at 10 µM; actives 0.39% (n = 330,000); Yeast reconstituted NLRP3/ASC/caspase-1, beta-gal luminescence, 24 h; AID 2825;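 active means inhibition of 50% or more; inactive means inhibition below 50%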;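 further: plate controls were induced DMSO wells for no effect and uninduced yeast grown without galactose for full effect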
Beta apoptosis: blocks beta cell apoptosis. actives 0.8% (n = 300,000). INS-1E cytokine-induced death, ATP luminescence, 48 h; percent of positive-control rescue, neutral wells zero. protection from apoptosis, % (test concentration not listed);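 active means Every replicate reaches about 75%, or at least half do and their mean reaches it too, limit read from the data; inconclusive means At least half of replicates reach the limit but their mean does not; inactive means Under half of replicates reach the limit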;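 further: 0% = cytokine-treated negative control wells and 100% = positive control rescue; higher means more ATP so stronger rescue from cytokine killing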
T cruzi repl: T. cruzi replication inhibition; T. cruzi beta-gal in NIH3T3, luminescence, 90 h; inhibition, % (test concentration not listed); AID 1885; actives 1.4% (n = 300,000);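 active means mean inhibition across valid replicates above about 55%, limit read from the data; inconclusive means mean below that limit but half or more replicates reach it; inactive means mean below it, under half of replicates reach it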;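 further: signal also drops with host cell toxicity which is not excluded here; 0% = plate median of DMSO wells and 100% = zero luminescence signal; higher percent means less beta-gal luminescence so fewer parasites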
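System – NIH/3T3 host cells with β-galactosidase reporter T. cruzi · Doses – single 50 nL compound addition per well in DMSO · Reagent – 5000 T. cruzi trypomastigotes/well · Medium – Low-serum DMEM with 2% FBS · Timing – ≥90 h infection period, 3 h prior cell attachment · Evaluation – parasite load inhibition, % · Technique – GalScreen luminescence, 60 min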
Mdm2-MdmX inh: human Mdm2/MdmX binding inhibition | AID 485346 | actives 3% (n = 330,000) | O15151+Q00987 | SaOS-2 split-luciferase Mdm2/MdmX complementation, luminescence | inhibition, % at 8 µM;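 active means inhibition of at least 50% at 8 µM in the primary screen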
Target sequence (O15151 whole entry, looked up): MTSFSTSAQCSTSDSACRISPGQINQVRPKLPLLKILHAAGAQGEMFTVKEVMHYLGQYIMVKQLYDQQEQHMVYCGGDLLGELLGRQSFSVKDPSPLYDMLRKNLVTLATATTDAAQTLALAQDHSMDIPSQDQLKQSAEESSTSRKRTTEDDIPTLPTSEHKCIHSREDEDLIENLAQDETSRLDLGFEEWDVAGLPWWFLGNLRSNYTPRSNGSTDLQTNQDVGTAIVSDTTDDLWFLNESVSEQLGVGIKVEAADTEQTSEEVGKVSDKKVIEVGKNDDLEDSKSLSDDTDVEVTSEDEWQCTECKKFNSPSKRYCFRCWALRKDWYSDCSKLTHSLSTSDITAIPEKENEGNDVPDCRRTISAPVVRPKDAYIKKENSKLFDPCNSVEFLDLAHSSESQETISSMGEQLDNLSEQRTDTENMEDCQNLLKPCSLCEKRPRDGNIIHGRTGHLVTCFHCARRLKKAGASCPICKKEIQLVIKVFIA
Target sequence (Q00987 whole entry, looked up): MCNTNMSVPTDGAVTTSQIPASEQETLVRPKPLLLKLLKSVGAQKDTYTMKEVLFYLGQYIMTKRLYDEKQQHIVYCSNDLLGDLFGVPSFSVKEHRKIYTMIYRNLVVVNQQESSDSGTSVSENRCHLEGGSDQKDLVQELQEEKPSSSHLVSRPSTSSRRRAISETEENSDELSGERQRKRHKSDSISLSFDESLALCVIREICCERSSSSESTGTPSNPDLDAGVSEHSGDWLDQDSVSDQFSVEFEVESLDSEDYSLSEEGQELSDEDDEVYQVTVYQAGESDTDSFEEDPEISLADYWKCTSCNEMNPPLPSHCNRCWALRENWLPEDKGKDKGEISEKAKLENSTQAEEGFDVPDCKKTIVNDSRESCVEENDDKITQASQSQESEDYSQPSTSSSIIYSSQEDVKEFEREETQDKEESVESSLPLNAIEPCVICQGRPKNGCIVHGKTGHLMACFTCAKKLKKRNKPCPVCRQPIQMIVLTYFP
The depositor's hits bear a star.

Results for COc1ccccc1CN(C)C(=O)CN1CCN(CC(=O)Nc2ccccc2Cl)CC1 ?
NALP3 yeast inh: 6; Beta apoptosis: -6; Mdm2-MdmX inh: 17

How did O=C(CN(Cc1ccc(F)cc1)C(=O)CCC(=O)Nc1ccccn1)NCc1ccc(F)cc1 do in these assays?
CSC inhib: -8; Calb FLC: -12; NALP3 yeast inh: 29; Beta apoptosis: -16; T cruzi repl: 17; Mdm2-MdmX inh: 5

How did O=C(N/N=C/c1ccco1)C(O)C(O)C(=O)N/N=C/c1ccco1 (configuration not stated) do in these assays?
CSC inhib: 3; Calb FLC: -13; NALP3 yeast inh: 12; Beta apoptosis: -7; T cruzi repl: -8; Mdm2-MdmX inh: 23

What do the screens show for `CCc1ccc(NC(=O)c2sc3nc(C)nc(N4CCN(c5ccccn5)CC4)c3c2C)cc1`?
CSC inhib: 14; Calb FLC: 1; NALP3 yeast inh: 25; Beta apoptosis: -1; T cruzi repl: 29; Mdm2-MdmX inh: 38

What do the screens show for `CN(C)c1ccc2c(c1)Sc1cc(N(C)C)ccc1N2C(=O)c1ccccc1`?
CSC inhib: 41; Calb FLC: 34; NALP3 yeast inh: 28; Beta apoptosis: -4; T cruzi repl: 60*; Mdm2-MdmX inh: -1

Results for c1ccc(CSc2nnc3ccc(-c4ccncc4)nn23)nc1 ?
CSC inhib: -14; Calb FLC: -2; NALP3 yeast inh: 0; Beta apoptosis: 0; T cruzi repl: -10; Mdm2-MdmX inh: 1

Results for O=[N+]([O-])c1ccccc1CN1CCN(Cc2c[nH]c3ccccc23)CC1 ?
CSC inhib: -7; Calb FLC: 10; NALP3 yeast inh: 14; Beta apoptosis: 116*; T cruzi repl: 6; Mdm2-MdmX inh: -8

What do the screens show for `NNC(=O)c1cc(-c2cccs2)nc2ccccc12`?
CSC inhib: 1; Calb FLC: 104*; NALP3 yeast inh: -1; Beta apoptosis: -4; T cruzi repl: -26; Mdm2-MdmX inh: -10

How did O=C1C2C(c3ccccc3)(C(=O)N1c1ccc(Cl)cc1)C2(c1ccccc1)c1ccccc1 (configuration not stated) do in these assays?
CSC inhib: 75*; Calb FLC: inconclusive; NALP3 yeast inh: 4; Beta apoptosis: 1; T cruzi repl: 46; Mdm2-MdmX inh: 31

Results for CCN(c1ccccc1)S(=O)(=O)c1ccc(Cl)c(NC(=O)CN(C)C2CCN(C)CC2)c1 ?
CSC inhib: -4; Calb FLC: 78*; NALP3 yeast inh: 13; Beta apoptosis: 11; T cruzi repl: 56*; Mdm2-MdmX inh: 23

What do the screens show for `CC(=O)C1=C(C)NC(SCC(=O)c2ccc(Cl)cc2Cl)=C(C#N)C1c1ccco1` (configuration not stated)?
CSC inhib: 22; Calb FLC: 22; NALP3 yeast inh: 12; Beta apoptosis: 105*; T cruzi repl: 66*; Mdm2-MdmX inh: 25

How did CCCCCCCC(=O)Nc1cc(C(=O)NCCC)ccc1N1CCC2(CC1)CC(c1ccccc1)=NO2 do in these assays?
CSC inhib: 8; Calb FLC: 13; NALP3 yeast inh: -7; T cruzi repl: 57*; Mdm2-MdmX inh: 11

How did CCC1CCc2[nH]nc(C(=O)O)c2C1 (configuration not stated) do in these assays?
CSC inhib: 12; Calb FLC: -15; NALP3 yeast inh: 20; Beta apoptosis: -6; T cruzi repl: -13; Mdm2-MdmX inh: -2

What do the screens show for `CC(C)(C)c1nnc(N/N=C/c2ccccc2)n(N)c1=O`?
CSC inhib: -6; Calb FLC: 0; NALP3 yeast inh: 18; Beta apoptosis: 3; T cruzi repl: -4; Mdm2-MdmX inh: 8

Results for COc1ccc(C(=O)Nc2ccc(NC(=O)c3cccs3)cn2)cc1 ?
CSC inhib: 2; Calb FLC: -10; NALP3 yeast inh: 19; Beta apoptosis: -4; T cruzi repl: -2; Mdm2-MdmX inh: 32

How did O=C(Nc1ccccc1-c1nc2ccccc2[nH]1)c1sc2ccccc2c1Cl do in these assays?
CSC inhib: 23; Calb FLC: 12; NALP3 yeast inh: 7; Beta apoptosis: 3; T cruzi repl: 60*; Mdm2-MdmX inh: 36

How did CN(CC(=O)N1CCc2[nH]c3ccc(F)cc3c2C1)CC1OCCO1 do in these assays?
CSC inhib: 9; Calb FLC: 1; NALP3 yeast inh: 10; Beta apoptosis: -6; T cruzi repl: 9; Mdm2-MdmX inh: 6

What do the screens show for `Cc1ccc(CNC(=O)c2nnc(CS(=O)(=O)c3ccccc3)o2)cc1`?
CSC inhib: -7; Calb FLC: -1; NALP3 yeast inh: 10; Beta apoptosis: -7; T cruzi repl: 0; Mdm2-MdmX inh: 2

How did Cc1sc2ncnc(NCC3COc4ccccc4O3)c2c1C (configuration not stated) do in these assays?
CSC inhib: 3; Calb FLC: -1; Beta apoptosis: 130*; T cruzi repl: 0

What do the screens show for `COc1ccc(C)cc1Nc1n[n+](-c2ccccc2)c(-c2ccc(OC)c(OC)c2OC)s1`?
CSC inhib: 6; Calb FLC: 92*; NALP3 yeast inh: 18; Beta apoptosis: 96*; T cruzi repl: 55*; Mdm2-MdmX inh: 39

Results for CCc1ccc(CN(C)C(=O)c2cc(COc3cccc4cnccc34)on2)cc1 ?
CSC inhib: 0; Calb FLC: 5; NALP3 yeast inh: -2; Beta apoptosis: 78*; T cruzi repl: 51; Mdm2-MdmX inh: 19

Results for CCOc1cc(C(N)=O)cc(Cl)c1OCc1ccccc1 ?
CSC inhib: 0; Calb FLC: 112*; NALP3 yeast inh: 9; Beta apoptosis: -2; T cruzi repl: -6; Mdm2-MdmX inh: -18

What do the screens show for `O=C(/C=C/c1ccc2c(c1)OCO2)Nc1nc(-c2ccc(F)cc2F)cs1`?
CSC inhib: 95*; Calb FLC: -8; NALP3 yeast inh: 19; Beta apoptosis: 42; T cruzi repl: -12; Mdm2-MdmX inh: 16

How did O=[N+]([O-])c1cccc(COc2ncnc3cc([N+](=O)[O-])ccc23)c1 do in these assays?
CSC inhib: 23; Calb FLC: 20; NALP3 yeast inh: 4; Beta apoptosis: 14; T cruzi repl: 64*; Mdm2-MdmX inh: 15

Results for OC(c1cc(-c2ccc(Cl)cc2)nc2ccccc12)C1CCCCN1 (configuration not stated) ?
CSC inhib: 116*; Calb FLC: 94*; Beta apoptosis: 121*; T cruzi repl: 50

How did c1csc(CNc2ncnc3sccc23)c1 do in these assays?
CSC inhib: -1; Calb FLC: 85*; NALP3 yeast inh: 17; Beta apoptosis: 80*; T cruzi repl: -27; Mdm2-MdmX inh: -7

Results for CC(C)c1nnc(NC(=O)CCS(=O)(=O)Cc2ccccc2)s1 ?
CSC inhib: -2; Calb FLC: 14; NALP3 yeast inh: -1; Beta apoptosis: -17; T cruzi repl: -14; Mdm2-MdmX inh: 15

What do the screens show for `Cc1ccc(S(=O)(=O)N(C)CC(=O)O/N=C(\N)c2cccc(Br)c2)cc1`?
CSC inhib: 25; Calb FLC: -16; NALP3 yeast inh: 19; Beta apoptosis: 4; T cruzi repl: 20; Mdm2-MdmX inh: 21

How did CCC1CCCCN1C(=O)CCn1ccnc1 (configuration not stated) do in these assays?
CSC inhib: -14; Calb FLC: 5; NALP3 yeast inh: 9; Beta apoptosis: -5; T cruzi repl: -6; Mdm2-MdmX inh: -18
